Reference: ChEMBL document CHEMBL1157639, “Identification of inhibitors of drug-resistant Candida albicans strains from a library of bicyclic peptidomimetic compounds” (2010)

Tests used:
[1] = target: Secreted aspartic protease 2 (Candida albicans) (UniProt P0CS83); assay: Inhibition of Candida albicans SAP2 at 20 uM by spectrophotometry relative to pepstatin A
How it was run: (§1)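 Sample was mixed with 1% (w/v) BSA substrate in 50 mM sodium citrate, pH 3.2, plus SAP2 protease (1 μg/mL stock solution) and incubated 30 min at 37 °C. The reaction was stopped with 10% TCA, kept 30 min on ice, and centrifuged; supernatant A280 was read. Percent inhibition was taken from ΔOD, with control proteinase minus proteinase plus pepstatin A set as 100%.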

[2] = target: Secreted aspartic protease 2 (Candida albicans) (UniProt P0CS83); assay: Inhibition of Candida albicans SAP2 at 10 uM by spectrophotometry relative to pepstatin A; how it was run: as §1
[3] = target: Secreted aspartic protease 2 (Candida albicans) (UniProt P0CS83); assay: Inhibition of Candida albicans SAP2 at 10 uM by spectrophotometry; how it was run: as §1
Candida albicans [4] = assay: Antifungal activity against Candida albicans SA40 infected in Wistar rat estrogen-dependent fungal vaginitis model assessed as fungal burden at 10 uM administered intravaginally 48 hrs after fungal infection measured on day 7 after infection; format: functional, Vagina
How it was run: (§2)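 Oophorectomized female Wistar rats (80-100 g), given 0.5 mg estradiol benzoate subcutaneously, were challenged intravaginally six days later with >10⁷ YPD-grown yeast cells in 0.1 mL saline. Compound at 10 μM was instilled intravaginally at 1, 24 and 48 h post-challenge. Vaginal fluid samples (100 μL) were plated on Sabouraud agar with chloramphenicol (50 μg/mL), and burden was expressed as CFU/mL ×1000.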

Candida albicans [5] = assay: Antifungal activity against pharmacoresistant Candida albicans AIDS68 infected in Wistar rat estrogen-dependent fungal vaginitis model assessed as fungal burden at 10 uM administered intravaginally 48 hrs after fungal infection measured on day 14 after infection; format: functional, Vagina
How it was run: (§3)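 Oophorectomized female Wistar rats (80-100 g) got 0.5 mg estradiol benzoate s.c. Six days later they were inoculated intravaginally with >10⁷ YPD-grown yeast cells (28 °C, washed, hemocytometer-counted) in 0.1 mL saline. Treatment was given intravaginally at 1, 24 and 48 h post-challenge. Burden was counted by culturing 100 μL vaginal fluid on Sabouraud-chloramphenicol (50 μg/mL) agar, as CFU/mL ×1000, through day 28.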

Candida albicans [6] = assay: Antifungal activity against pharmacoresistant Candida albicans AIDS68 infected in Wistar rat estrogen-dependent fungal vaginitis model assessed as fungal burden at 10 uM administered intravaginally 48 hrs after fungal infection measured on day 7 after infection; format: functional, Vagina; how it was run: as §3
Candida albicans [7] = assay: Antifungal activity against pharmacoresistant Candida albicans AIDS68 infected in Wistar rat estrogen-dependent fungal vaginitis model assessed as fungal burden at 10 uM administered intravaginally 24 hrs after fungal infection measured on day 2 after infection; format: functional, Vagina; how it was run: as §3
Candida albicans [8] = assay: Antifungal activity against pharmacoresistant Candida albicans AIDS68 infected in Wistar rat estrogen-dependent fungal vaginitis model assessed as fungal burden at 10 uM administered intravaginally 48 hrs after fungal infection measured on day 28 after infection; format: functional, Vagina; how it was run: as §3
Candida albicans [9] = assay: Antifungal activity against Candida albicans SA40 infected in Wistar rat estrogen-dependent fungal vaginitis model assessed as fungal burden at 10 uM administered intravaginally 1 hr after fungal infection measured within 1 day of infection; format: functional, Vagina; how it was run: as §3
[10] = target: Secreted aspartic protease 2 (Candida albicans) (UniProt P0CS83); assay: Inhibition of Candida albicans SAP2 at 0.02 uM by spectrophotometry relative to pepstatin A; how it was run: as §1
[11] = target: Secreted aspartic protease 2 (Candida albicans) (UniProt P0CS83); assay: Inhibition of Candida albicans SAP2 at 2 uM by spectrophotometry relative to pepstatin A; how it was run: as §1
Candida albicans [12] = assay: Antifungal activity against pharmacoresistant Candida albicans AIDS68 infected in Wistar rat estrogen-dependent fungal vaginitis model assessed as fungal burden at 10 uM administered intravaginally 1 hr after fungal infection measured on day 1 after infection; format: functional, Vagina; how it was run: as §3
Candida albicans [13] = assay: Antifungal activity against pharmacoresistant Candida albicans AIDS68 infected in Wistar rat estrogen-dependent fungal vaginitis model assessed as fungal burden at 10 uM administered intravaginally 48 hrs after fungal infection measured on day 5 after infection; format: functional, Vagina; how it was run: as §3
Candida albicans [14] = assay: Antifungal activity against Candida albicans SA40 infected in Wistar rat estrogen-dependent fungal vaginitis model assessed as fungal burden at 10 uM administered intravaginally 48 hrs after fungal infection measured on day 14 after infection; format: functional, Vagina; how it was run: as §2
Candida albicans [15] = assay: Antifungal activity against Candida albicans SA40 infected in Wistar rat estrogen-dependent fungal vaginitis model assessed as fungal burden at 10 uM administered intravaginally 48 hrs after fungal infection measured on day 28 after infection; format: functional, Vagina; how it was run: as §3
Candida albicans [16] = assay: Antifungal activity against Candida albicans SA40 infected in Wistar rat estrogen-dependent fungal vaginitis model assessed as fungal burden at 10 uM administered intravaginally 24 hrs after fungal infection measured on day 2 after infection; format: functional, Vagina; how it was run: as §2
Candida albicans [17] = assay: Antifungal activity against Candida albicans SA40 infected in Wistar rat estrogen-dependent fungal vaginitis model assessed as fungal burden at 10 uM administered intravaginally 48 hrs after fungal infection measured on day 5 after infection; format: functional, Vagina; how it was run: as §2
Candida albicans [18] = assay: Antifungal activity against Candida albicans SA40 infected in Wistar rat estrogen-dependent fungal vaginitis model assessed as fungal burden at 10 uM administered intravaginally 48 hrs after fungal infection measured on day 21 after infection; format: functional, Vagina; how it was run: as §2
Candida albicans [19] = assay: Antifungal activity against Candida albicans SA40 infected in Wistar rat estrogen-dependent fungal vaginitis model assessed as fungal burden at 10 uM administered intravaginally 1 hr after fungal infection measured on day 1 after infection; format: functional, Vagina; how it was run: as §2

Secreted aspartic protease 2 (Candida albicans), sequence (P0CS83 57-398 limits assumed): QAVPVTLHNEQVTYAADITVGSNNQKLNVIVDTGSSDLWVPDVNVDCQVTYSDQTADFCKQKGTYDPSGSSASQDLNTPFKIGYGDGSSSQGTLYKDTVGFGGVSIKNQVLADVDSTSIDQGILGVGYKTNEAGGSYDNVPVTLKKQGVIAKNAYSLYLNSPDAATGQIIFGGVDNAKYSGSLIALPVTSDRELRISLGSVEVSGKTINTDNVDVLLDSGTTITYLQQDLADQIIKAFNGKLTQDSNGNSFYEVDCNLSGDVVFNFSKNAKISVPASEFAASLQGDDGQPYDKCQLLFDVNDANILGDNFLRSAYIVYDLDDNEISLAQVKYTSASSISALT

SMILES | inhibition [1] | inhibition [2] | inhibition [3] | also measured
O=C([C@@H]1O[C@H]2CN(Cc3ccccc3)C(=O)[C@@H]1O2)N1CCCNCC1 | 63% | 19% | 10% | –
CC(C)C[C@@H](CO)NC(=O)[C@@H]1O[C@H]2CN(Cc3ccccc3)C(=O)[C@@H]1O2 | 71% | 61% | – | Activity (Candida albicans [4]): 28.8 ×10³ CFU/ml; Activity (Candida albicans [5]): 11.2 ×10³ CFU/ml; Activity (Candida albicans [6]): 22.8 ×10³ CFU/ml; Activity (Candida albicans [7]): 55.4 ×10³ CFU/ml; Activity (Candida albicans [8]): 0 ×10³ CFU/ml; Activity (Candida albicans [9]): 100 ×10³ CFU/ml; inhibition [10]: 1.4%; inhibition [11]: 6.9%; Activity (Candida albicans [12]): 61.6 ×10³ CFU/ml; Activity (Candida albicans [13]): 26.8 ×10³ CFU/ml; Activity (Candida albicans [14]): 14 ×10³ CFU/ml; Activity (Candida albicans [15]): 2.2 ×10³ CFU/ml; Activity (Candida albicans [16]): 58 ×10³ CFU/ml; Activity (Candida albicans [17]): 35.8 ×10³ CFU/ml; Activity (Candida albicans [18]): 4.2 ×10³ CFU/ml; Activity (Candida albicans [19]): 61 ×10³ CFU/ml
O=C([C@@H]1O[C@H]2CN(Cc3ccccc3)C(=O)[C@@H]1O2)N1CCOCC1 | 62% | 92% | 31% | –
O=C([C@H]1O[C@H]2CN(Cc3ccccc3)C(=O)[C@@H]1O2)N1CCCCC1 | 50% | – | – | –
CCOC(=O)N1CCN(C(=O)[C@@H]2O[C@H]3CN(Cc4ccccc4)C(=O)[C@@H]2O3)CC1 | 74% | 19% | 10% | –
O=C([C@@H]1O[C@H]2CN(Cc3ccccc3)C(=O)[C@@H]1O2)N1CCN(CCO)CC1 | 58% | 92% | 31% | –
O=C([C@@H]1O[C@H]2CN(Cc3ccccc3)C[C@@H]1O2)N1CCCCC1 | – | 6% | 2% | –

Now from value to compound, other results behind:

inhibition [1] | inhibition [2] | inhibition [3] | SMILES | also measured
60% | – | – | CC(C)C[C@H](CO)NC(=O)[C@H]1O[C@@H]2CN(Cc3ccccc3)C(=O)[C@@H]1O2 | –
34% | – | – | O=C1[C@@H]2O[C@H](CN1Cc1ccccc1)O[C@H]2C(=O)N1CCC[C@@H]1CO | –
35% | – | – | C[C@@H](CO)NC(=O)[C@@H]1O[C@H]2CN(Cc3ccccc3)C(=O)[C@@H]1O2 | –
23% | – | – | O=C(NCCCO)[C@@H]1O[C@H]2CN(Cc3ccccc3)C(=O)[C@@H]1O2 | –
– | 18% | 4% | CC(C)CNC(=O)[C@@H]1O[C@H]2CN(Cc3ccccc3)C(=O)[C@@H]1O2 | –
